Results pooled from the literature.
Lines come from different studies, so protocols differ. In brackets after ≈: the same amount, converted by molar mass.

| Structure (SMILES) | organism | test | system | conditions | quantity | value |
| --- | --- | --- | --- | --- | --- | --- |
| CC1(C)S[C@@H]2[C@H](NC(=O)[C@H](N)c3ccccc3)C(=O)N2[C@H]1C(=O)O | Bacillus subtilis | microbial growth |  |  | MIC | 2 µg/mL (≈ 5.72 µM) |
| O=C(Nc1ccc2cccnc2c1)c1ccc(COC(Cn2ccnc2)c2ccc(Cl)cc2Cl)cc1 (stereo not drawn) | Nakaseomyces glabratus | microbial growth, broth dilution |  |  | MIC80 | 8 µg/mL (≈ 15.5 µM) |
| [H]/N=C(/N)N[C@H]1[C@H](O)[C@@H](O)[C@H](O[C@@H]2O[C@@H](C)[C@](O)(C=O)[C@H]2O[C@@H]2O[C@@H](CO)[C@H](O)[C@@H](O)[C@@H]2NC)[C@@H](N/C(N)=N\[H])[C@@H]1O | Bacillus subtilis | microbial growth, well diffusion | MTCC121 | 1000 µg/mL, 18 h | inhibition zone | 24 mm |
| C#CCON=C1C=CC(=C(C#N)c2ccccc2)C=C1 | Nakaseomyces glabratus | microbial growth, broth dilution | ATCC15126 | 48 h | MIC | 16 µg/mL (≈ 61.5 µM) |
| C/C(=N/NC(=O)c1cn(-c2ccccc2)nc1-c1ccc(Cl)cc1)c1c(O)cc(C)oc1=O | Bacillus subtilis | microbial growth |  |  | MIC | 70 µg/mL (≈ 151 µM) |
| O=C(Nc1ccc2[nH]ccc2c1)c1ccc(COC(Cn2ccnc2)c2ccc(Cl)cc2Cl)cc1 (stereo not drawn) | Nakaseomyces glabratus | microbial growth, broth dilution |  |  | MIC80 | 128 µg/mL (≈ 253 µM) |
| CC(=O)ON=C1C=CC(=C(C#N)c2ccccc2)C=C1 | Nakaseomyces glabratus | microbial killing, broth dilution | ATCC15126 | 48 h | MFC | 16 µg/mL (≈ 60.5 µM) |
| O=C(Nc1ccc(Br)cc1)c1ccc(COC(Cn2ccnc2)c2ccc(Cl)cc2Cl)cc1 (stereo not drawn) | Nakaseomyces glabratus | microbial growth, broth dilution |  |  | MIC80 | 0.125 µg/mL (≈ 0.229 µM) |
| CCOC(=O)/C=C1/SC(N/N=C/c2c(-c3ccc(OC)cc3)nc3ncccn23)=NC1=O | Bacillus subtilis | microbial growth, well diffusion | ATCC6051 | 100 µg/mL | inhibition zone | 11 mm |
| OC(Cn1cncn1)(Cn1cncn1)c1ccc(F)cc1F | Cryptococcus neoformans | microbial growth, broth dilution | H99 | 48 h | MIC | 8 µg/mL (≈ 26.1 µM) |
| O=C(Nc1ccc2ccccc2c1)c1ccc(COC(Cn2ccnc2)c2ccc(Cl)cc2Cl)cc1 (stereo not drawn) | Nakaseomyces glabratus | microbial growth, broth dilution |  |  | MIC80 | 64 µg/mL (≈ 124 µM) |
| C#CCOC(=O)ON=C1C=CC(=C(C#N)c2ccccc2)C=C1 | Nakaseomyces glabratus | microbial growth, broth dilution | ATCC15126 | 48 h | MIC | 16 µg/mL (≈ 52.6 µM) |
| C/C(=N/NC(=O)c1cn(-c2ccccc2)nc1-c1ccc(C)cc1)c1c(O)cc(C)oc1=O | Bacillus subtilis | microbial growth |  |  | MIC | 50 µg/mL (≈ 113 µM) |
| O=C(Nc1cccc(F)c1)c1ccc(COC(Cn2ccnc2)c2ccc(Cl)cc2Cl)cc1 (stereo not drawn) | Nakaseomyces glabratus | microbial growth, broth dilution |  |  | MIC80 | 0.125 µg/mL (≈ 0.258 µM) |
| C=CC(=O)ON=C1C=CC(=C(C#N)c2ccccc2)C=C1 | Nakaseomyces glabratus | microbial killing, broth dilution | ATCC15126 | 48 h | MFC | 16 µg/mL (≈ 57.9 µM) |
